# Test results reported in ChEMBL document CHEMBL1127309, “A novel and useful descriptor for hydrophobicity, partition coefficient micellar-water, and its application to a QSAR study of antiplatelet agents” (J Med Chem, 1994).
# System: not listed separately
# Experiment: Retention time at 35 mM
# Format: ADME
# Details: 35000 µM
# Summary of the method: (§1)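 Reversed-phase HPLC on a C8 column (4.6 × 100 mm, 10 µm) at room temperature (22-25 °C). The mobile phase was Brij35 micelle solution in 10 mM phosphate buffer, pH 4.01, run separately at 25, 30, 35 and 40 mM Brij35. NaNO₃ served as the dead-time marker.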
row,SMILES,Retention time [min]
1,COc1c(-c2nc(C)c(-c3cccnc3)[nH]2)cc2nc(O)[nH]c2c1Cl,1.296
2,Cc1[nH]c(-c2ccccc2N)nc1-c1cccnc1,3.21
3,COc1c(-c2nc(C)c(-c3cccnc3)[nH]2)cc(Cl)c2[nH]c(C)nc12,7.24
4,COc1ccccc1-c1nc(C)c(-c2cccnc2)[nH]1,3.97
5,COc1cc(NC(C)=O)c([N+](=O)[O-])cc1-c1nc(C)c(-c2cccnc2)[nH]1,8.08
6,Cc1ccccc1-c1nc(C)c(-c2cccnc2)[nH]1,4.64
7,CNC(=O)Nc1ccccc1-c1nc(C)c(-c2cccnc2)[nH]1,5.35
8,COc1c(-c2nc(C)c(-c3cccnc3)[nH]2)ccc2[nH]c(C)nc12,2.56
9,COc1cc2c(cc1-c1nc(C)c(-c3cccnc3)[nH]1)nc(O)n2C,1.345
10,Cc1[nH]c(-c2ccccc2Cl)nc1-c1cccnc1,7.17
11,Cc1nc2cc(Cl)c(-c3nc(C)c(-c4cccnc4)[nH]3)cc2[nH]1,3.19
12,COC(=O)Nc1ccccc1-c1nc(C)c(-c2cccnc2)[nH]1,7.27
13,CSc1ccccc1-c1nc(C)c(-c2cccnc2)[nH]1,6.46
14,COc1cc(NC(C)=O)c(Cl)cc1-c1nc(C)c(-c2cccnc2)[nH]1,6.32

# Next, values leading:
row,Retention time [min],SMILES
1,3.27,COc1c(-c2nc(C)c(-c3cccnc3)[nH]2)cc(Cl)c2[nH]c(CCC(=O)O)nc12
2,5.08,CCOc1ccccc1-c1nc(C)c(-c2cccnc2)[nH]1
3,4.05,COc1c(-c2nc(C)c(-c3cccnc3)[nH]2)cc2nc(C)[nH]c2c1Cl
4,2.06,COc1cc2[nH]c(C)nc2cc1-c1nc(C)c(-c2cccnc2)[nH]1
5,7.13,Cc1[nH]c(-c2ccccc2F)nc1-c1cccnc1
6,2.5,COc1cc(OC)c(-c2nc(C)c(-c3cccnc3)[nH]2)cc1NC(C)=O
7,1.28,Cc1nc2cc(-c3nc(C)c(-c4cccnc4)[nH]3)c(C)cc2[nH]1
8,6.57,CCOC(=O)COc1ccccc1-c1nc(C)c(-c2cccnc2)[nH]1

# System: Rattus norvegicus
# Experiment: Tested for antiplatelet activity in rat by conversion of the original antiplatelet activity data (%) to antiplatelet activity values at 10 umol/kg
# Format: functional
# Details: not given
row,SMILES,Log APA
1,COc1c(-c2nc(C)c(-c3cccnc3)[nH]2)cc(Cl)c2[nH]c(CCC(=O)O)nc12,0.4
2,COc1c(-c2nc(C)c(-c3cccnc3)[nH]2)cc2nc(O)[nH]c2c1Cl,0.79
3,Cc1[nH]c(-c2ccccc2N)nc1-c1cccnc1,0.8
4,COc1c(-c2nc(C)c(-c3cccnc3)[nH]2)cc(Cl)c2[nH]c(C)nc12,1.3
5,COc1ccccc1-c1nc(C)c(-c2cccnc2)[nH]1,1.1
6,COc1cc(NC(C)=O)c([N+](=O)[O-])cc1-c1nc(C)c(-c2cccnc2)[nH]1,1.5
7,Cc1ccccc1-c1nc(C)c(-c2cccnc2)[nH]1,0.18
8,CNC(=O)Nc1ccccc1-c1nc(C)c(-c2cccnc2)[nH]1,1.1
9,COc1c(-c2nc(C)c(-c3cccnc3)[nH]2)ccc2[nH]c(C)nc12,0.72
10,CCOc1ccccc1-c1nc(C)c(-c2cccnc2)[nH]1,1.1
11,COc1c(-c2nc(C)c(-c3cccnc3)[nH]2)cc2nc(C)[nH]c2c1Cl,1.4
12,COc1cc2[nH]c(C)nc2cc1-c1nc(C)c(-c2cccnc2)[nH]1,0.83
13,Cc1[nH]c(-c2ccccc2F)nc1-c1cccnc1,1.4
14,COc1cc(OC)c(-c2nc(C)c(-c3cccnc3)[nH]2)cc1NC(C)=O,0.93
15,COc1cc2c(cc1-c1nc(C)c(-c3cccnc3)[nH]1)nc(O)n2C,0.57
16,Cc1[nH]c(-c2ccccc2Cl)nc1-c1cccnc1,0.38
17,Cc1nc2cc(Cl)c(-c3nc(C)c(-c4cccnc4)[nH]3)cc2[nH]1,0.68
18,COC(=O)Nc1ccccc1-c1nc(C)c(-c2cccnc2)[nH]1,1.4
19,CSc1ccccc1-c1nc(C)c(-c2cccnc2)[nH]1,0.95
20,Cc1nc2cc(-c3nc(C)c(-c4cccnc4)[nH]3)c(C)cc2[nH]1,0.74
21,COc1cc(NC(C)=O)c(Cl)cc1-c1nc(C)c(-c2cccnc2)[nH]1,1.4
22,CCOC(=O)COc1ccccc1-c1nc(C)c(-c2cccnc2)[nH]1,0.6

# System: not listed separately
# Experiment: Retention time at 40 mM
# Format: ADME
# Details: 40000 µM
# Summary of the method: as §1
row,SMILES,Retention time [min]
1,COc1c(-c2nc(C)c(-c3cccnc3)[nH]2)cc2nc(O)[nH]c2c1Cl,1.289
2,Cc1[nH]c(-c2ccccc2N)nc1-c1cccnc1,3.07
3,COc1c(-c2nc(C)c(-c3cccnc3)[nH]2)cc(Cl)c2[nH]c(C)nc12,6.52
4,COc1ccccc1-c1nc(C)c(-c2cccnc2)[nH]1,3.76
5,COc1cc(NC(C)=O)c([N+](=O)[O-])cc1-c1nc(C)c(-c2cccnc2)[nH]1,7.33
6,Cc1ccccc1-c1nc(C)c(-c2cccnc2)[nH]1,4.39
7,CNC(=O)Nc1ccccc1-c1nc(C)c(-c2cccnc2)[nH]1,5
8,COc1c(-c2nc(C)c(-c3cccnc3)[nH]2)ccc2[nH]c(C)nc12,2.43
9,COc1cc2c(cc1-c1nc(C)c(-c3cccnc3)[nH]1)nc(O)n2C,1.331
10,Cc1[nH]c(-c2ccccc2Cl)nc1-c1cccnc1,6.64
11,Cc1nc2cc(Cl)c(-c3nc(C)c(-c4cccnc4)[nH]3)cc2[nH]1,3
12,COC(=O)Nc1ccccc1-c1nc(C)c(-c2cccnc2)[nH]1,6.7
13,CSc1ccccc1-c1nc(C)c(-c2cccnc2)[nH]1,6
14,COc1cc(NC(C)=O)c(Cl)cc1-c1nc(C)c(-c2cccnc2)[nH]1,5.78

# More lines, now with the values ahead:
row,Retention time [min],SMILES
1,3.1,COc1c(-c2nc(C)c(-c3cccnc3)[nH]2)cc(Cl)c2[nH]c(CCC(=O)O)nc12
2,4.77,CCOc1ccccc1-c1nc(C)c(-c2cccnc2)[nH]1
3,3.79,COc1c(-c2nc(C)c(-c3cccnc3)[nH]2)cc2nc(C)[nH]c2c1Cl
4,1.99,COc1cc2[nH]c(C)nc2cc1-c1nc(C)c(-c2cccnc2)[nH]1
5,6.57,Cc1[nH]c(-c2ccccc2F)nc1-c1cccnc1
6,2.41,COc1cc(OC)c(-c2nc(C)c(-c3cccnc3)[nH]2)cc1NC(C)=O
7,1.271,Cc1nc2cc(-c3nc(C)c(-c4cccnc4)[nH]3)c(C)cc2[nH]1
8,6.18,CCOC(=O)COc1ccccc1-c1nc(C)c(-c2cccnc2)[nH]1

# System: not listed separately
# Experiment: Retention time at 25 mM
# Format: ADME
# Details: 25000 µM
# Summary of the method: as §1
row,SMILES,Retention time [min]
1,COc1c(-c2nc(C)c(-c3cccnc3)[nH]2)cc2nc(O)[nH]c2c1Cl,1.32
2,Cc1[nH]c(-c2ccccc2N)nc1-c1cccnc1,3.58
3,COc1c(-c2nc(C)c(-c3cccnc3)[nH]2)cc(Cl)c2[nH]c(C)nc12,9.36
4,COc1ccccc1-c1nc(C)c(-c2cccnc2)[nH]1,4.59
5,COc1cc(NC(C)=O)c([N+](=O)[O-])cc1-c1nc(C)c(-c2cccnc2)[nH]1,10.35
6,Cc1ccccc1-c1nc(C)c(-c2cccnc2)[nH]1,5.2
7,CNC(=O)Nc1ccccc1-c1nc(C)c(-c2cccnc2)[nH]1,6.34
8,COc1c(-c2nc(C)c(-c3cccnc3)[nH]2)ccc2[nH]c(C)nc12,2.79
9,COc1cc2c(cc1-c1nc(C)c(-c3cccnc3)[nH]1)nc(O)n2C,1.375
10,Cc1[nH]c(-c2ccccc2Cl)nc1-c1cccnc1,8.63
11,Cc1nc2cc(Cl)c(-c3nc(C)c(-c4cccnc4)[nH]3)cc2[nH]1,3.56
12,COC(=O)Nc1ccccc1-c1nc(C)c(-c2cccnc2)[nH]1,8.79
13,CSc1ccccc1-c1nc(C)c(-c2cccnc2)[nH]1,7.65
14,COc1cc(NC(C)=O)c(Cl)cc1-c1nc(C)c(-c2cccnc2)[nH]1,7.95

# Results, then the compound that gave them:
row,Retention time [min],SMILES
1,3.68,COc1c(-c2nc(C)c(-c3cccnc3)[nH]2)cc(Cl)c2[nH]c(CCC(=O)O)nc12
2,6.01,CCOc1ccccc1-c1nc(C)c(-c2cccnc2)[nH]1
3,4.69,COc1c(-c2nc(C)c(-c3cccnc3)[nH]2)cc2nc(C)[nH]c2c1Cl
4,2.23,COc1cc2[nH]c(C)nc2cc1-c1nc(C)c(-c2cccnc2)[nH]1
5,8.75,Cc1[nH]c(-c2ccccc2F)nc1-c1cccnc1
6,2.75,COc1cc(OC)c(-c2nc(C)c(-c3cccnc3)[nH]2)cc1NC(C)=O
7,1.3,Cc1nc2cc(-c3nc(C)c(-c4cccnc4)[nH]3)c(C)cc2[nH]1
8,9.21,CCOC(=O)COc1ccccc1-c1nc(C)c(-c2cccnc2)[nH]1

# System: Rattus norvegicus
# Experiment: Tested for inhibitory activity on rat platelet aggregation induced by collagen measured after 1 hr of oral administration of compound (10 mg/kg) in rat.
# Format: functional
# Details: not given
row,SMILES,Inhibition [%]
1,COc1c(-c2nc(C)c(-c3cccnc3)[nH]2)cc(Cl)c2[nH]c(CCC(=O)O)nc12,6
2,COc1c(-c2nc(C)c(-c3cccnc3)[nH]2)cc2nc(O)[nH]c2c1Cl,17
3,Cc1[nH]c(-c2ccccc2N)nc1-c1cccnc1,25
4,COc1c(-c2nc(C)c(-c3cccnc3)[nH]2)cc(Cl)c2[nH]c(C)nc12,51
5,COc1ccccc1-c1nc(C)c(-c2cccnc2)[nH]1,49
6,COc1cc(NC(C)=O)c([N+](=O)[O-])cc1-c1nc(C)c(-c2cccnc2)[nH]1,86
7,Cc1ccccc1-c1nc(C)c(-c2cccnc2)[nH]1,6
8,CNC(=O)Nc1ccccc1-c1nc(C)c(-c2cccnc2)[nH]1,46
9,COc1c(-c2nc(C)c(-c3cccnc3)[nH]2)ccc2[nH]c(C)nc12,16
10,CCOc1ccccc1-c1nc(C)c(-c2cccnc2)[nH]1,45
11,COc1c(-c2nc(C)c(-c3cccnc3)[nH]2)cc2nc(C)[nH]c2c1Cl,63
12,COc1cc2[nH]c(C)nc2cc1-c1nc(C)c(-c2cccnc2)[nH]1,21
13,Cc1[nH]c(-c2ccccc2F)nc1-c1cccnc1,98
14,COc1cc(OC)c(-c2nc(C)c(-c3cccnc3)[nH]2)cc1NC(C)=O,24
15,COc1cc2c(cc1-c1nc(C)c(-c3cccnc3)[nH]1)nc(O)n2C,11
16,Cc1[nH]c(-c2ccccc2Cl)nc1-c1cccnc1,9
17,Cc1nc2cc(Cl)c(-c3nc(C)c(-c4cccnc4)[nH]3)cc2[nH]1,15
18,CSc1ccccc1-c1nc(C)c(-c2cccnc2)[nH]1,32
19,Cc1nc2cc(-c3nc(C)c(-c4cccnc4)[nH]3)c(C)cc2[nH]1,18
20,COc1cc(NC(C)=O)c(Cl)cc1-c1nc(C)c(-c2cccnc2)[nH]1,65
21,CCOC(=O)COc1ccccc1-c1nc(C)c(-c2cccnc2)[nH]1,12

# System: not listed separately
# Experiment: Retention time at 30 mM
# Format: ADME
# Details: 30000 µM
# Summary of the method: as §1
row,SMILES,Retention time [min]
1,COc1c(-c2nc(C)c(-c3cccnc3)[nH]2)cc2nc(O)[nH]c2c1Cl,1.301
2,Cc1[nH]c(-c2ccccc2N)nc1-c1cccnc1,3.37
3,COc1c(-c2nc(C)c(-c3cccnc3)[nH]2)cc(Cl)c2[nH]c(C)nc12,8.14
4,COc1ccccc1-c1nc(C)c(-c2cccnc2)[nH]1,4.21
5,COc1cc(NC(C)=O)c([N+](=O)[O-])cc1-c1nc(C)c(-c2cccnc2)[nH]1,9.08
6,Cc1ccccc1-c1nc(C)c(-c2cccnc2)[nH]1,4.92
7,CNC(=O)Nc1ccccc1-c1nc(C)c(-c2cccnc2)[nH]1,5.78
8,COc1c(-c2nc(C)c(-c3cccnc3)[nH]2)ccc2[nH]c(C)nc12,2.7
9,COc1cc2c(cc1-c1nc(C)c(-c3cccnc3)[nH]1)nc(O)n2C,1.362
10,Cc1[nH]c(-c2ccccc2Cl)nc1-c1cccnc1,7.83
11,Cc1nc2cc(Cl)c(-c3nc(C)c(-c4cccnc4)[nH]3)cc2[nH]1,3.41
12,COC(=O)Nc1ccccc1-c1nc(C)c(-c2cccnc2)[nH]1,7.94
13,CSc1ccccc1-c1nc(C)c(-c2cccnc2)[nH]1,7.01
14,COc1cc(NC(C)=O)c(Cl)cc1-c1nc(C)c(-c2cccnc2)[nH]1,7.01

# Second part, the compound after the results:
row,Retention time [min],SMILES
1,3.47,COc1c(-c2nc(C)c(-c3cccnc3)[nH]2)cc(Cl)c2[nH]c(CCC(=O)O)nc12
2,5.44,CCOc1ccccc1-c1nc(C)c(-c2cccnc2)[nH]1
3,4.36,COc1c(-c2nc(C)c(-c3cccnc3)[nH]2)cc2nc(C)[nH]c2c1Cl
4,2.16,COc1cc2[nH]c(C)nc2cc1-c1nc(C)c(-c2cccnc2)[nH]1
5,7.84,Cc1[nH]c(-c2ccccc2F)nc1-c1cccnc1
6,2.6,COc1cc(OC)c(-c2nc(C)c(-c3cccnc3)[nH]2)cc1NC(C)=O
7,1.294,Cc1nc2cc(-c3nc(C)c(-c4cccnc4)[nH]3)c(C)cc2[nH]1
8,7.12,CCOC(=O)COc1ccccc1-c1nc(C)c(-c2cccnc2)[nH]1

# System: Rattus norvegicus
# Experiment: Tested for inhibitory activity on rat platelet aggregation induced by collagen ex vivo measured after 1 hr of oral administration of compound (10 mg/kg) in rat.
# Format: functional
# Details: not given
row,SMILES,Inhibition [%]
1,COC(=O)Nc1ccccc1-c1nc(C)c(-c2cccnc2)[nH]1,73
